In ChEMBL document CHEMBL5252646, “Novel thienocycloalkylpyridazinones as useful scaffolds for acetylcholinesterase inhibition and serotonin 5-HT6 receptor interaction” (Bioorg Med Chem, 2023) one finds inhibition, IC50 and Ki data, which are given here for 20 compounds.

pIC50, pKi: −log10 of the molar value. Activity calls are given as the source filed them. The calls are words filed in the database; no cut-off is given here.

As a reminder, the inhibition is the share of the control response that was lost under treatment. As usually defined, the pIC50 is −log10 of the IC50, conventionally taken in molar units. Higher therefore signals a small IC50. The term pKi denotes −log10 of the Ki, conventionally taken in molar units.

Experiment [1] addresses T1, 5-hydroxytryptamine receptor 1A (Homo sapiens) (UniProt P08908).
T1 sequence (whole entry): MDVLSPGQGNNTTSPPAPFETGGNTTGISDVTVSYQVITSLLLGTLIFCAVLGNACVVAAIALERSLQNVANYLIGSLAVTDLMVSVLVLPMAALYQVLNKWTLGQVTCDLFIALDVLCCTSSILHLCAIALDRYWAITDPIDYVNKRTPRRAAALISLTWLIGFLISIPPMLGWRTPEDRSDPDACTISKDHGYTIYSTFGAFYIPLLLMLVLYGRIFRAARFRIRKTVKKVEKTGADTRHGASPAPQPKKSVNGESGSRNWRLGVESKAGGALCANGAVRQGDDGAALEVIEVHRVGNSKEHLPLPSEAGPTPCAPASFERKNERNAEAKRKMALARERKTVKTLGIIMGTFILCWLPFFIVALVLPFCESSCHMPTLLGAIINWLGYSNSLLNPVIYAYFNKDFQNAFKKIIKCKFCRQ
In words: Displacement of [3H]-8-OH-DPAT from human 5-HT1A receptor expressed in HEK cell membrane at 10 uM incubated for 120 mins by microplate beta scintillation counting analysis. Type of experiment: cell membranes. In a few lines: (§1)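 Membranes from HEK cells expressing human 5-HT1A, 10 µg per well, with 1 nM [3H]-8-OH-DPAT, 120 min at 37 °C. Buffer 50 mM Tris-HCl, 5 mM MgSO4, pH 7.4. Nonspecific binding with 10 µM 5-HT. Filtered on PEI-treated GF/C and washed, then scintillation counted. Duplicates.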
(Displacement assays read how much labelled ligand stays bound in the presence of the test substance.)

The target of experiment [2] is T2, 5-hydroxytryptamine receptor 6 (Homo sapiens, UniProt P50406). In words: Displacement of [3H]-LSD from human 5-HT6 receptor expressed in HEK cell membrane at 10 uM incubated for 60 mins by microplate beta scintillation counting analysis. Type of experiment: cell membranes. An outline of the steps: (§2)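 Membranes from HEK cells expressing human 5-HT6, 5 µg per well, with 2 nM [3H]-LSD, 60 min at 37 °C. Buffer 50 mM Tris-HCl, 10 mM MgCl2, 0.5 mM EDTA, pH 7.4. Nonspecific binding with 100 µM 5-HT. Filtered on GF/C, scintillation counted.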

In experiment [3] the target is T3, Cholinesterase (Homo sapiens, UniProt P06276). In words: Inhibition of human BChE using butyrylthiocholine iodide as substrate preincubated with enzyme for 20 mins followed by substrate addition and measured for 5 mins by Ellman's spectrophotometric method.
For experiment [4], the target named is T4, Acetylcholinesterase (Homo sapiens, UniProt P22303). In words: Inhibition of human AChE using acetylthiocholine iodide as substrate preincubated with enzyme for 20 mins followed by substrate addition and measured for 5 mins by Ellman's spectrophotometric method. (DTNB colorimetry detects thiols as they appear.)
For experiment [5], the target named is T5, 5-hydroxytryptamine receptor 7 (Homo sapiens, UniProt P34969). Kind of experiment: Displacement of [3H]SB269970 from human 5-HT7 receptor expressed in HEK cell membrane at 10 uM incubated for 60 mins by microplate beta scintillation counting analysis. It counts as cell membranes. An outline of the steps: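 Membranes from HEK cells expressing human 5-HT7, 2 µg per well, with 2 nM [3H]-SB269970, 60 min at 37 °C. Buffer Tris-HCl 50 mM, 4 mM CaCl2, 1 mM ascorbic acid, 0.1 mM pargyline, pH 7.4. Nonspecific binding with 25 µM clozapine. Filtered, scintillation counted. Duplicates. Displacement as % at 10 µM.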

Experiment [6] deals with T3, Cholinesterase. Kind of experiment: Inhibition of human BChE using butyrylthiocholine iodide as substrate at 10 uM preincubated with enzyme for 20 mins followed by substrate addition and measured for 5 mins by Ellman's spectrophotometric method. As to conditions: time 25.0 min.
In experiment [7] the target is T6, 5-hydroxytryptamine receptor 4 (Homo sapiens, UniProt Q13639). Kind of experiment: Antagonist activity at 5-HT4 receptor in human HeLa cells assessed as inhibition of intracellular calcium mobilization at 10 uM incubated for 2 hrs by FLIPR assay. It counts as cell-based. An outline of the steps:
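HeLa cells stably expressing human 5-HT4, 20,000 per well, seeded the day before. Medium replaced with DMEM plus Calcium 6 dye, 2 h at 37 °C, then compounds and standard added. Intracellular calcium read by fluorescence (ex 480, em 540 nm) every second after a baseline. Duplicates.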

Experiment [8] concerns the target T5, 5-hydroxytryptamine receptor 7. Kind of experiment: Displacement of [3H]SB269970 from human 5-HT7 receptor expressed in HEK cell membrane incubated for 60 mins by microplate beta scintillation counting analysis. It counts as cell membranes.
For experiment [9], the target named is T2, 5-hydroxytryptamine receptor 6. Kind of experiment: Displacement of [3H]-LSD from human 5-HT6 receptor expressed in HEK cell membrane incubated for 60 mins by microplate beta scintillation counting analysis. Type of experiment: cell membranes. An outline of the steps: as §2
Experiment [10] concerns the target T7, 5-hydroxytryptamine receptor 1A (Homo sapiens, UniProt P08908).
T7 sequence (P08908 whole entry): T1 sequence (whole entry)
Kind of experiment: Displacement of [3H]-8-OH-DPAT from human 5-HT1A receptor expressed in HEK cell membrane incubated for 120 mins by microplate beta scintillation counting analysis. It counts as cell membranes. An outline of the steps: as §1

Experiment [11] addresses T4, Acetylcholinesterase. In words: Competitive inhibition of human AChE using acetylthiocholine iodide as substrate preincubated with enzyme for 20 mins followed by varing concentrations of substrate addition and measured for 5 mins by Lineweaver-Burk plot analysis. An outline of the steps: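 Human AChE, Ellman spectrophotometric method in 96-well format, run in triplicate. Kinetics: six acetylthiocholine concentrations (0.033 to 0.2 mM) crossed with four inhibitor concentrations (0–300 nM). Analysed by the Michaelis-Menten approach; kinetic parameters from nonlinear regression.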

Experiment [12] has as its target T6, 5-hydroxytryptamine receptor 4. In words: Antagonist activity at 5-HT4 receptor in human HeLa cells assessed as inhibition of intracellular calcium mobilization incubated for 2 hrs by FLIPR assay. It counts as cell-based. In a few lines: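 HeLa cells stably expressing human 5-HT4, seeded the day before at 20,000 cells/well. Medium replaced with DMEM plus Calcium 6 dye, then 2 h at 37 °C. Compounds and standard added afterwards. Fluorescence from intracellular calcium mobilization (ex 480 nm, em 540 nm) recorded every second after a baseline was set. Run in duplicate.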

T5 sequence (P34969 whole entry): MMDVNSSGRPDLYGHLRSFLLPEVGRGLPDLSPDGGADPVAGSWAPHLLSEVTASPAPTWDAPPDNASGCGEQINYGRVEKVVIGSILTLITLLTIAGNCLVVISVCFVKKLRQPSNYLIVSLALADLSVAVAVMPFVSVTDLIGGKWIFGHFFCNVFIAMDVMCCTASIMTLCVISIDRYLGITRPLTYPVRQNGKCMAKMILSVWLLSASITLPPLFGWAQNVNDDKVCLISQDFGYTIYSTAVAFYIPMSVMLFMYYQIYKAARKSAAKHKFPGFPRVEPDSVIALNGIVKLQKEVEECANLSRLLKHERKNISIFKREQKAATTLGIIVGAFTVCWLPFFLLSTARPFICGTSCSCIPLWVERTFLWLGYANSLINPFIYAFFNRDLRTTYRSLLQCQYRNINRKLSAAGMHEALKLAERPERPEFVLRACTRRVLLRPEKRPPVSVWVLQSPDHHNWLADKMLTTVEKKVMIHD
T3 sequence (P06276 whole entry): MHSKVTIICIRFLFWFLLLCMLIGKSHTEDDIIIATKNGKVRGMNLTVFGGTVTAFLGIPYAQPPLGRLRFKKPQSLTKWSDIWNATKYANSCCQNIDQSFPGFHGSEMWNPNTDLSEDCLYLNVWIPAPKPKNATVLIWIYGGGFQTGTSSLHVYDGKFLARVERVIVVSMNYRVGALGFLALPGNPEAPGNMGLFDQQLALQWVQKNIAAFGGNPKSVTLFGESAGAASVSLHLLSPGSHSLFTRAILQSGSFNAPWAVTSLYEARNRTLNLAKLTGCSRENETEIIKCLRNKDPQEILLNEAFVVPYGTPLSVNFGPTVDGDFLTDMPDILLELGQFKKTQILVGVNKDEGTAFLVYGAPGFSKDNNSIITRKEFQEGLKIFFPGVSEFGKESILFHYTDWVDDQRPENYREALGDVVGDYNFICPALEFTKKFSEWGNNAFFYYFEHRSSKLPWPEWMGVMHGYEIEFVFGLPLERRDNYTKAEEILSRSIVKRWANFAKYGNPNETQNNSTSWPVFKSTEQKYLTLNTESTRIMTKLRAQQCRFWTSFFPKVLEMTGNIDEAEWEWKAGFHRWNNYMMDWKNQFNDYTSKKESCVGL
T6 sequence (Q13639 whole entry): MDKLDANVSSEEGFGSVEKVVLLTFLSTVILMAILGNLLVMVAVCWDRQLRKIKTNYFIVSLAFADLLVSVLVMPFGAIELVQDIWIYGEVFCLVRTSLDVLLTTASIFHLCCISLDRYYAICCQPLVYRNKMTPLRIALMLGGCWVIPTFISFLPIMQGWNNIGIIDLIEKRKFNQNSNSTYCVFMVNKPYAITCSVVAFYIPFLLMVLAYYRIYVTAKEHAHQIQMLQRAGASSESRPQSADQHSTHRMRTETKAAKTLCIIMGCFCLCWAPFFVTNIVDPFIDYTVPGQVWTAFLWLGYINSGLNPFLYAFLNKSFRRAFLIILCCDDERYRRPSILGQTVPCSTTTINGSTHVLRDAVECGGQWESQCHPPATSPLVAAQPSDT
T2 sequence (P50406 whole entry): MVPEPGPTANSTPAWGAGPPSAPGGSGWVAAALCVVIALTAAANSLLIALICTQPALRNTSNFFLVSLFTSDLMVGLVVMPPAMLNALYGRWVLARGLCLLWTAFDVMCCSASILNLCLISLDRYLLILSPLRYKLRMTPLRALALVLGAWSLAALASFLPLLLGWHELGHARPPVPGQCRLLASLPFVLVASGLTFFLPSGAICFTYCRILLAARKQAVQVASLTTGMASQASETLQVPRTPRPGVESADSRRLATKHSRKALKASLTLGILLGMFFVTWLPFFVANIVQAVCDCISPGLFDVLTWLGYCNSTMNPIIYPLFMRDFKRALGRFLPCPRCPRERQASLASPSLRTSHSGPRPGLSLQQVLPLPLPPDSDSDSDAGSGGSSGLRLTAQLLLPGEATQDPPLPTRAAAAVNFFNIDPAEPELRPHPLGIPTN
T4 sequence (P22303 whole entry): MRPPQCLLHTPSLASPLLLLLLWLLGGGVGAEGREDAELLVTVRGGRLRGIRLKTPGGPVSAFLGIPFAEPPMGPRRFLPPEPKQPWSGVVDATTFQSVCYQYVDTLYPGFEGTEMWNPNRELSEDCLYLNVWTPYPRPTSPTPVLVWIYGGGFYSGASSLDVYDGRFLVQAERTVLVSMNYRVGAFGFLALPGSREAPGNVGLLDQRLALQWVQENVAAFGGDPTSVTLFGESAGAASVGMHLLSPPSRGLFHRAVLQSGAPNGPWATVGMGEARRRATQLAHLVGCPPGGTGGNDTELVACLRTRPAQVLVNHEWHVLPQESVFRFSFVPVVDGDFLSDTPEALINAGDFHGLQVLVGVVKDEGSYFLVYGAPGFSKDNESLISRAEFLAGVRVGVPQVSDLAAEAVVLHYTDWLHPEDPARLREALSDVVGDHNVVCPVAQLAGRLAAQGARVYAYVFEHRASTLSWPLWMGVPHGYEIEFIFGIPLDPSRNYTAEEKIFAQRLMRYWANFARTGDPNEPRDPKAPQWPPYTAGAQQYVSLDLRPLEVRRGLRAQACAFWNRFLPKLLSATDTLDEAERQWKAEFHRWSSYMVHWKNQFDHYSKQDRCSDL

Take `O=C1CC2CCc3ccsc3C2=NN1CN1CCN(Cc2ccccc2)CC1` (centres undefined): the inhibition amounted to 24% in experiment [1], 28% in [2] and 23% in experiment [5]. Besides, the values for the pIC50 against Cholinesterase [3] and on Acetylcholinesterase [4] were 5.25 and 4.87, respectively.
As for `CN(C)CCCCN1N=C2c3sccc3CCC2CC1=O` (centres undefined), the inhibition entry at Cholinesterase [6] was “inactive”. In addition, the figures for the inhibition in [1], in [2] and in experiment [5] were 37%, 36% and 24%, respectively. The compound also showed a pIC50 at Acetylcholinesterase [4] of 5.20.
For `O=C1CC2Cc3ccsc3C2=NN1CCCCCCCN1CCN(Cc2cccc3c2ccn3S(=O)(=O)c2ccccc2)CC1` (centres undefined), on Acetylcholinesterase [4], the pIC50 was 5.14. The inhibition result in experiment [7] was “inactive”. The pKi in experiment [8] is 5.42; in [9], 7.10; in experiment [10] it was 5.18.
On to `O=C1CC2CCc3ccsc3C2=NN1CCCCCCCN1CCN(Cc2cccc3c2ccn3S(=O)(=O)c2ccccc2)CC1` (centres undefined), for which the inhibition in experiment [1] came out at 33%; in experiment [7], 16%; in [5] (filed as antagonist) it was 43%. The compound further showed a pIC50 against Acetylcholinesterase [4] of 5.34. The pKi in [9] was 7.06.
Regarding `O=C1CC2CCCc3ccsc3C2=NN1CCCCN1CCN(Cc2ccccc2)CC1` (centres undefined), the pIC50 against Cholinesterase [3] was 5.38; on Acetylcholinesterase [4], 5.91. In addition, the results for the pKi in experiment [8], in [9] and in experiment [10] were 6.01, 5.84 and 6.38, respectively.
Compound `O=C1CC2Cc3ccsc3C2=NN1CCCCCN1CCN(Cc2cccc3c2ccn3S(=O)(=O)c2ccccc2)CC1` (centres undefined) gave a pIC50 on Acetylcholinesterase [4] of 5.16. For the same compound, the inhibition entry in experiment [7] was “inactive”. Moreover, the pKi was 5.74 in experiment [8], 8.08 in experiment [9] and 5.45 in [10].
Take `O=C1CC2Cc3ccsc3C2=NN1CCCCCCN1CCN(Cc2cccc3c2ccn3S(=O)(=O)c2ccccc2)CC1` (centres undefined): at Acetylcholinesterase [4], the pIC50 was 5.04. Moreover, the inhibition result in [7] was “inactive”. Moreover, in [5], the inhibition worked out at 39%. For the same compound, the pKi in experiment [9] is 7.17; in experiment [10], 5.29.
As for `O=C1CC2CCc3ccsc3C2=NN1CCN1CCN(Cc2ccccc2)CC1` (centres undefined), the pIC50 is 5.29 against Cholinesterase [3] and 6.77 against Acetylcholinesterase [4]. Also, the figures for the pKi (on Acetylcholinesterase [11]; in experiment [9]; in experiment [10]) were 6.91, 5.78 and 5.96, respectively. This compound had an inhibition in experiment [5] of 26%.
As for `CCN(CC)CCCCN1N=C2c3sccc3CCC2CC1=O` (centres undefined), the inhibition entry on Cholinesterase [6] was “inactive”. Moreover, the figures for the inhibition in experiment [2] and in experiment [5] were 27% and 10%, respectively. The compound also gave a pIC50 at Acetylcholinesterase [4] of 5.53. The pKi in experiment [10] is 5.06.
With `O=C1CC2CCc3ccsc3C2=NN1Cc1ccc(CN2CCN(Cc3ccccc3)CC2)cc1` (centres undefined), the figures for the pIC50 on Cholinesterase [3] and against Acetylcholinesterase [4] were 5.01 and 5.44, respectively. Further, the pKi in [8] was 5.68; in experiment [9] it was 5.90; in experiment [10] it was 6.10.
For `O=C1CC2CCc3ccsc3C2=NN1CCCCN1CCCC1` (centres undefined), the inhibition came out at 14% on Cholinesterase [6], 33% in experiment [2] and 16% in experiment [5]. At Acetylcholinesterase [4], this compound showed a pIC50 of 5.94. This compound had a pKi in [10] of 5.45.
In the case of `Cn1cc(C(=O)OCC2CCN(CCNS(C)(=O)=O)CC2)c2ccccc21`, the pKi in experiment [12] was 8.85.
On Cholinesterase [6], `O=C1CC2Cc3ccsc3C2=NN1CCCCN1CCN(Cc2ccccc2)CC1` (centres undefined) yielded an inhibition of 11%. This compound also gave a pIC50 on Acetylcholinesterase [4] of 6.27. Besides, the pKi in [8] was 6.00; in [9], 5.40; in [10], 6.21.
For the compound `O=C1CC2CCc3ccsc3C2=NN1CCCCN1CCN(Cc2cccc3c2ccn3S(=O)(=O)c2ccccc2)CC1` (centres undefined), the pIC50 against Acetylcholinesterase [4] is 5.12. The inhibition entry in [7] is “inactive”. For the same compound, the pKi was 5.70 in experiment [8], 6.63 in experiment [9] and 5.55 in experiment [10].
In the case of `O=C1CC2CCc3ccsc3C2=NN1CCCCN1CCCCC1` (centres undefined), the inhibition came out at 9% against Cholinesterase [6], 30% in experiment [2] and 18% in [5]. The pIC50 against Acetylcholinesterase [4] was 5.68. Moreover, the pKi in experiment [10] is 5.37.
In turn, `O=C1CC2CCc3ccsc3C2=NN1CCCCN1CCN(Cc2ccccc2)CC1` (centres undefined) had an inhibition on Cholinesterase [6] of 45%. Also, at Acetylcholinesterase [4], the pIC50 is 6.12. Also, the values for the pKi in experiment [8], in experiment [9] and in [10] were 6.00, 5.48 and 6.30, respectively.
With `O=C1CC2CCc3sccc3C2=NN1CCCCN1CCN(Cc2ccccc2)CC1` (centres undefined), the values for the pIC50 on Cholinesterase [3] and against Acetylcholinesterase [4] were 5.48 and 6.07, respectively.
With `O=C1CC2CCc3ccsc3C2=NN1CCCCCN1CCN(Cc2cccc3c2ccn3S(=O)(=O)c2ccccc2)CC1` (centres undefined), the inhibition in experiment [1] turned out to be 35%. On Acetylcholinesterase [4], this compound had a pIC50 of 5.35. The inhibition entry in [7] was “inactive”. The values for the pKi in experiment [8] and in experiment [9] were 5.77 and 7.20, respectively.
With `O=C1CC2Cc3ccsc3C2=NN1CCCCN1CCN(Cc2cccc3c2ccn3S(=O)(=O)c2ccccc2)CC1` (centres undefined), the pIC50 against Acetylcholinesterase [4] is 5.45. The inhibition in experiment [7] is 26%. Besides, the pKi in experiment [8] was 5.70; in [9], 6.71; in experiment [10], 5.34.
Turning to `O=C1CC2CCc3ccsc3C2=NN1CCCCCCN1CCN(Cc2cccc3c2ccn3S(=O)(=O)c2ccccc2)CC1` (centres undefined), the inhibition in [1] is 23%; in experiment [7], 12%; in experiment [5], 33%. For the same compound, the pIC50 at Acetylcholinesterase [4] is 5.01. Moreover, the pKi in experiment [9] is 6.99.
